Experimental data collected from several papers.
Lines come from different studies, so protocols differ.
Target: 5-hydroxytryptamine receptor 2B (HTR2B, Homo sapiens, UniProt P41595)

| SMILES | test | setting | measurement | result |
| --- | --- | --- | --- | --- |
| Nc1ncc(-c2nc(N3CCOCC3)nc(N3CCOCC3)n2)c(C(F)F)n1 | cell-free assay, radioligand | 10 µM | remaining signal | 94.1% |
| COc1cc2c3c(c1OC)-c1cc4c(cc1CC3N(C)CC2)OCO4 (racemic) | ligand displacement, radioligand | 10 µM | inhibition | 92.8% |
| CC(Cc1ccccc1)NCCn1cnc2c1c(=O)n(C)c(=O)n2C (centres unmarked) | ligand displacement, radioligand | 10 µM | inhibition | 23% |
| C[C@H](C(=O)N[C@H]1COc2ccccc2[C@@H]1S(C)(=O)=O)c1ccc(F)cc1 | ligand displacement | 10 µM | inhibition | -9% |
| Clc1ccc2c(C3CCN(CCc4c[nH]c5ccccc45)CC3)c[nH]c2c1 | ligand displacement, radioligand | 10 µM | inhibition | 100% |
| c1ccc(C(NCCNC(c2ccccc2)c2ccccc2)c2ccccc2)cc1 | ligand displacement | 10 µM | inhibition | 79% |
| CCC(N)Cc1cc(OC)c(COC)cc1OC (centres unmarked) | G protein activation, agonist, BRET | – | Emax | 43% |
| N#CC1(c2ccccn2)CCN(Cc2cc(C(=O)O)c(=O)n3ccccc23)CC1 | ligand displacement | 10 µM | inhibition | 3.23% |
| CCN(CC)CCCC[C@H](NC(=O)[C@H](CC(C)C)NC(=O)[C@H](C)NC(=O)[C@H](Cc1ccccc1)NC(=O)c1ccc(C(C)(C)C)cc1)C(=O)N[C@@H](CO)C(=O)OC | ligand displacement, radioligand | 10 µM | inhibition | 7% |
| COCc1c(-c2cc3cc(C)cc(OC)c3s2)c2c(N)ncnn2c1CN1CCNC(=O)C1 | ligand displacement, radioligand | 10 µM | inhibition | 84% |
| CCOc1ccccc1NC(=O)c1ccccc1NS(=O)(=O)C1CC1 | ligand displacement, radioligand | 10 µM | inhibition | 63% |
| CC(C)N1CCC[C@H]1CNC(=O)c1cn(C2CCCC2)c(=O)c2c1c1ccccc1n2C | ligand displacement, radioligand | 10 µM | inhibition | 41% |
| COCCN(CCOC)C(=O)[C@@]12C[C@@H]1[C@@H](n1cnc3c(N)nc(Cl)nc31)[C@H](O)[C@@H]2O | ligand displacement, radioligand | 10 µM | inhibition | 36% |
| Cn1cncc1[C@@](O)(COc1ccc(C#N)cc1-c1ccc(OC(F)(F)F)cc1)c1ccc(C#N)cc1 | ligand displacement | 10 µM | inhibition | 18.6% |
